Measurements from PubChem BioAssay AID651575 (The Scripps Research Institute Molecular Screening Center, 2012).

system: Huh-7.5 HCV J6/JFH-1 infection, RT-qPCR viral RNA, 48 h; test: blockade of HCV J6/JFH-1 infection of hepatoma cells – cell-based, RT-qPCR viral RNA, Huh-7.5, powder samples, counter-screen for HCV core dimerization inhibitor project, late-stage follow-up (AID 651575)
Procedure, shortened: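 Test system: Huh-7.5 cells infected with HCV genotype 2a J6/JFH-1. Reagent: HCV 2a J6/JFH-1 virus added together with compound. Incubation: 24 h infection with compound, then 48 h compound. Measured by: Taqman real-time RT-qPCR of HCV RNA, Ct values. Measure: IC50 from sigmoidal fit of percent inhibition.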

Row | Compound | IC50
1 | Cc1ccc(Cc2c(C)nc3nc(SCC(=O)NCCN4CCOCC4)nn3c2C)cc1 | 312 nM
2 | Cc1ccc(Cc2c(CCc3ccccc3)nc3nc(SC(Cc4ccccc4)C(=O)NCCN4CCOCC4)nn3c2C)cc1 (centres undefined) | 286 nM
3 | Cc1ccc(Cc2c(C)nc3nc(SCC(=O)NCCN4CCCN(S(=O)(=O)c5ccccc5)CC4)nn3c2C)cc1 | 665 nM
4 | Cc1ccc(Cc2c(C)nc3nc(SCC(=O)NCCN4CCCN(S(=O)(=O)c5ccc(C)cc5)CC4)nn3c2C)cc1 | 4 nM
5 | Cc1ccc(Cc2c(C)nc3nc(SCC(=O)NCCN4CCN(CCc5ccccc5)CC4)nn3c2C)cc1 | 294 nM
6 | Cc1ccc(Cc2c(C)nc3nc(SCC(=O)NCCN4CCCCCC4)nn3c2C)cc1 | 191 nM
7 | Cc1ccc(Cc2c(C)nc3nc(SCC(=O)NCCN4CCN(Cc5ccc(F)cc5)CC4)nn3c2C)cc1 | 32 nM
8 | Cc1ccc(Cc2c(C)nc3nc(SCC(=O)NCCN4CCNCC4)nn3c2C)cc1 | 2 nM
9 | Cc1ccc(Cc2c(C)nc3nc(SCC(=O)NCCN4CCCN(S(C)(=O)=O)CC4)nn3c2C)cc1 | 1240 nM
